Results gathered from unrelated publications.
Medium: Caco-2

SMILES	tested at	time	Papp B→A
Cc1cc(C)c(CNC(=O)c2cc(Cl)c3c(c2C)O[C@@](C)([C@H]2CC[C@H](N(C)C)CC2)O3)c(=O)[nH]1	100 µM		16.3 ×10⁻⁶ cm/s
N#Cc1ccc(C[C@H](NC(=O)c2cc3cc(F)ccc3[nH]2)C(=O)N2CCc3ccccc32)cc1	100 µM	2 h	386 ×10⁻⁶ cm/s
CCCCCCOC(=O)NC(=N)c1ccc(NCc2nc3cc(C(=O)N(CCC(=O)OCC)c4ccccn4)ccc3n2C)cc1	5 µM	2 h	1.1 ×10⁻⁶ cm/s
N#Cc1ccc(C[C@H](Nc2nnc(-c3ccc(F)cc3)s2)C(=O)N2CCc3ccccc32)cc1	100 µM	2 h	314 ×10⁻⁶ cm/s
CC(C)c1nc(N(C)S(C)(=O)=O)nc(-c2ccc(F)cc2)c1/C=C/[C@@H](O)C[C@@H](O)CC(=O)O	5 µM	2 h	14.6 ×10⁻⁶ cm/s
CCCCCOC(=O)Nc1nc(=O)n([C@@H]2O[C@H](C)[C@@H](O)[C@H]2O)cc1F		4 h	14.3 ×10⁻⁶ cm/s
COc1ccc([C@@H]2CC(=O)c3c(O)cc(O)cc3O2)cc1O	100 µg/mL	2 h	21.4 ×10⁻⁶ cm/s
CC(C)NCC(O)COc1cccc2ccccc12 (centres unmarked)	10 µM	2 h	20 ×10⁻⁶ cm/s
O=C(CCc1ccc(O)cc1)c1c(O)cc(O)cc1O[C@@H]1O[C@H](CO)[C@@H](O)[C@H](O)[C@H]1O	100 µg/mL	2 h	5.39 ×10⁻⁶ cm/s
CC[C@]1(O)C[C@@H]2CN(CCc3c([nH]c4ccccc34)[C@@](C(=O)OC)(c3cc4c(cc3OC)N(C)[C@H]3[C@@](O)(C(=O)OC)[C@H](OC(C)=O)[C@]5(CC)C=CCN6CC[C@]43[C@@H]65)C2)C1	10 µM	2 h	22.9 ×10⁻⁶ cm/s
COc1ccc(-c2coc3cc(O)cc(O)c3c2=O)cc1	100 µg/mL	2 h	21.2 ×10⁻⁶ cm/s
C=CC(=O)NC1CCN(c2ncc3ncnc(Nc4ccc(Oc5ccc6c(c5)ncn6C)c(C)c4)c3n2)CC1			~9 ×10⁻⁶ cm/s
N#Cc1ccc(C[C@H](Nc2ncc(-c3ccc(F)cc3)o2)C(=O)N2CCc3ccccc32)cc1	100 µM	2 h	200 ×10⁻⁶ cm/s
Oc1cc(O)c2c(c1)O[C@H](c1ccc(O)c(O)c1)[C@H](O)C2	100 µg/mL	2 h	0.55 ×10⁻⁶ cm/s
